{"data": "Results from different studies", "note": "Protocols differ between the studies behind these lines."}
{"Compound": "CCc1cc(OC)c2nccc(N3CCc4c(cc(Cn5ccnc5)cc4-c4cn(C)nc4C(F)(F)F)C3=O)c2c1", "species": "male Sprague-Dawley rat", "medium": "plasma", "route": "intravenous", "dose": "3 mg/kg", "half-life [h]": 1}
{"Compound": "COc1ccc(C(C)=O)c(O)c1", "species": "male Sprague-Dawley rat", "medium": "plasma", "route": "oral", "dose": "100 mg/kg", "half-life [h]": 3.37}
{"Compound": "CCOC(=O)[C@@]12C[C@@H]1[C@@H](n1ccc3c(NC)nc(C#Cc4ccc(Cl)s4)nc31)[C@H](O)[C@@H]2O", "species": "male Sprague-Dawley rat", "medium": "plasma", "route": "oral", "dose": "3 mg/kg", "half-life [h]": 1.55}
{"Compound": "O=c1[nH]cc(F)c(=O)[nH]1", "species": "Sprague-Dawley rat", "medium": "plasma", "route": "oral", "dose": "20 mg/kg", "half-life [h]": 1.81}
{"Compound": "COc1cc2c3c(n(CCCN4CCOCC4)c(=O)c2cc1OC)-c1cc2c(cc1C3=O)OCO2", "species": "male Fischer 344 rat", "medium": "plasma", "route": "intravenous", "dose": "24 mg/m²", "setting": "single dose", "half-life [h]": 3.6}
{"Compound": "N#Cc1[nH]nnc1-c1cc(Cl)cc(/C=C/c2cccc(C(F)(F)F)c2)c1", "species": "male Sprague-Dawley rat", "medium": "plasma", "route": "oral", "dose": "10 mg/kg", "half-life [h]": 2.9}
{"Compound": "O=C(O)/C=C/c1ccc(O)c(O)c1", "method": "HPLC", "species": "Wistar rat", "medium": "plasma", "route": "oral", "half-life [h]": 0.33}
{"Compound": "O=C(Nc1ccc(C(F)(F)F)cc1F)N1CCC(Cc2cccc(Oc3ccc(C(F)(F)F)cn3)c2)CC1", "species": "male Sprague-Dawley rat", "medium": "blood", "route": "oral", "dose": "1 mg/kg", "half-life [h]": 5.8}
{"Compound": "CCNC(=O)c1nc(-c2ccc3[nH]c(-c4nc(C)no4)cc3c2)c(C)[nH]1", "species": "Sprague-Dawley rat", "medium": "plasma", "route": "intravenous", "dose": "1 mg/kg", "half-life [h]": 0.9}
{"Compound": "Oc1c(-n2ccnn2)cnn1-c1cc(N2CCOCC2)ncn1", "species": "male rat", "medium": "plasma", "route": "intravenous", "dose": "5 mg/kg", "half-life [h]": 3.1}
{"Compound": "O=C(Nc1cc(F)c(F)c(F)c1)c1ccc(F)c(S(=O)(=O)NCc2cccc(B(O)O)c2)c1", "species": "male Sprague-Dawley rat", "medium": "plasma", "route": "oral", "dose": "20 mg/kg", "half-life [h]": 1.08}
{"Compound": "N#Cc1ccc(Nc2nc(N)cc(Oc3c(F)cc(-c4ccc(C#N)cc4)cc3F)n2)cc1", "species": "Sprague-Dawley rat", "medium": "plasma", "route": "intravenous", "dose": "1 mg/kg", "half-life [h]": 1.25}
{"Compound": "Oc1c(Br)cc(Cl)c2cccnc12", "species": "Sprague-Dawley rat", "medium": "plasma", "route": "oral", "dose": "20 mg/kg", "half-life [h]": 5.6}
{"Compound": "CCc1cc(C(=O)NC)c2nccc(N3CCc4c(cc(Cn5ccnc5)cc4-c4cn(C)nc4C(F)(F)F)C3=O)c2c1", "species": "male Sprague-Dawley rat", "medium": "plasma", "route": "oral", "dose": "100 mg/kg", "setting": "single dose", "half-life [h]": 3.9}
{"Compound": "C=CC(=O)Nc1cc(Nc2nccc(Nc3cc(Cl)c(F)cc3C(C)(C)O)n2)c(OC)cc1N1CC[C@@H](N(C)C)C1", "species": "Wistar rat", "medium": "plasma", "route": "intravenous", "dose": "3 mg/kg", "half-life [h]": 6.37}
{"Compound": "Cc1cnc(N2CC3(CCOCC3)C2)c(C(=O)Nc2ccc(C(=O)N3CCc4cc(C(=O)Nc5c(C)cccc5F)sc4-c4ccccc43)cc2)c1", "species": "rat", "medium": "plasma", "route": "inhaled", "dose": "2.7 mg/kg", "setting": "single dose", "half-life [h]": 3.4}
{"Compound": "CNCc1cc(-c2ccccc2F)n(S(=O)(=O)c2cccnc2)c1", "species": "male Sprague-Dawley rat", "medium": "plasma", "route": "oral", "dose": "10 mg/kg", "half-life [h]": 1}
{"Compound": "COc1nc(-c2cc(C)c(N[C@@H](C)c3cc(F)cc(F)c3)nn2)ccc1-n1cnc(C)c1", "species": "male Sprague-Dawley rat", "medium": "plasma", "route": "intravenous", "dose": "1 mg/kg", "setting": "single dose", "half-life [h]": 3.1}
{"Compound": "COCCOC(=O)C1=C(C)NC(C)=C(C(=O)OC(C)C)C1c1cccc([N+](=O)[O-])c1 (stereo not drawn)", "species": "male Sprague-Dawley rat", "medium": "plasma", "route": "intravenous", "dose": "3 mg/kg", "half-life [h]": 6.7}
{"Compound": "COc1ccc2c(=O)n(C)c(-c3ccccc3)nc2c1", "species": "male Sprague-Dawley rat", "medium": "plasma", "route": "oral", "dose": "10 mg/kg", "half-life [h]": 0.74}
{"Compound": "Cc1c(-c2ccccc2)cccc1N1C(=O)c2cc(CN[C@H](C(=O)O)C(C)O)c(OCc3cccc(C#N)c3)cc2C1=O (stereo partly drawn)", "species": "Sprague-Dawley rat", "medium": "plasma", "route": "intravenous", "dose": "5 mg/kg", "half-life [h]": 6.44}
{"Compound": "COc1ccc2c(Cc3ccccc3F)c3n(c(=O)c2c1OC)CCc1cc2c(cc1-3)OCO2", "species": "rat", "medium": "plasma", "route": "oral", "dose": "5 mg/kg", "half-life [h]": 17.8}
{"Compound": "N#Cc1[nH]nnc1-c1cccc(-c2cc(F)cc(C(F)(F)F)c2)c1", "species": "male Sprague-Dawley rat", "medium": "plasma", "route": "oral", "dose": "10 mg/kg", "half-life [h]": 2.6}
{"Compound": "Nc1ncn([C@H]2C[C@H](O)[C@@H](CO)O2)c(=O)n1", "species": "male Wistar rat", "medium": "plasma", "route": "intravenous", "dose": "21 µmol/kg", "half-life [h]": 2.43}
